Experimental data collected from several papers.
Each line is one published result; the experiments were not run side by side.
Target: Myotonin-protein kinase (DMPK, Homo sapiens, UniProt Q09013)

SMILES | read-out | mode | technique | tested at | measurement | result
C=CC(=O)Nc1cc(Nc2nccc(Nc3cc(Cl)c(F)cc3C(C)(C)O)n2)c(OC)cc1N1CC[C@@H](N(C)C)C1 | enzyme activity | inhibitor |  | 1 µM | inhibition | 11%
Cn1c2c(Cl)c(Cl)ccc2c2cn[nH]c(=O)c21 | thermal stability |  | DSF | 10 µM | ΔTm | 0.4 °C
CCN(CC)CCNC(=O)c1c(C)[nH]c(/C=C2\C(=O)Nc3ccc(F)cc32)c1C | enzyme activity | inhibitor |  | 0.3 µM | inhibition | -8%
Cc1sc(C(=O)NC2COC2)cc1-n1cc(NC(=O)Nc2c(F)cccc2Cl)cn1 | enzyme activity | inhibitor |  | 10 µM | remaining activity | 95.2%
Cc1cnc(NC2CCOCC2)nc1-n1cnc(C(=O)NC(CN)c2cc(F)cc(Cl)c2)c1 (stereo not shown) | enzyme activity | inhibitor | radiometric | 1 µM | remaining activity | 95%
CC(C)(C)c1nc(-c2cccc(NS(=O)(=O)c3c(F)cccc3F)c2F)c(-c2ccnc(N)n2)s1 | enzyme activity | inhibitor | radiometric | 1 µM | remaining activity | 103%
CN(c1ccnc(CNc2nc(Nc3ccc4c(c3)CC(=O)N4)ncc2C(F)(F)F)n1)S(C)(=O)=O | cell-free assay |  | competition with immobilised ligand | 1 µM | remaining binding | 23%
CCOc1cc(-c2nncn2C)ccc1Nc1ncc2cc(C)nc(NCC(C)(C)C)c2n1 | cell-free assay |  | TR-FRET | 1 µM | inhibition | ≤ 15%
N#CC1c2c([nH]c3c(Cl)c(Cl)ccc23)C(=O)NC12CCCCC2 (racemic) | thermal stability |  | DSF | 10 µM | ΔTm | -0.6 °C
O=C(O)c1cc(-c2ccc(C3CCNCC3)cc2)c2ccc(-c3ccc(C(F)(F)F)cc3)cc2c1 | cell-free assay |  | competition with immobilised ligand | 1 µM | remaining binding | 100%
O=C1Nc2ccc(Cl)cc2C1=Cc1cc(Cl)c(O)c(Cl)c1 | cell-free assay |  |  | 0.5 µM | remaining signal | 112%
Cn1c2c(c3ccccc31)C(C#N)C(C)(C)NC2=O (stereo not shown) | thermal stability |  | DSF | 10 µM | ΔTm | -0.3 °C
CNC(=O)c1cc(Oc2ccc(NC(=O)Nc3ccc(Cl)c(C(F)(F)F)c3)cc2)ccn1 | enzyme activity | inhibitor |  | 0.3 µM | inhibition | -9%
CCN(CC)c1ccc(C2=NNC(=O)CC2C)cc1[N+](=O)[O-] (stereo not shown) | enzyme activity | inhibitor |  | 10 µM | remaining activity | 91%
Cc1ccc(Nc2nccc(N(C)c3ccc4c(C)n(C)nc4c3)n2)cc1S(N)(=O)=O | enzyme activity | inhibitor |  | 10 µM | inhibition | -12%
O=C(NCc1ncc(C(F)(F)F)cc1Cl)c1ccc2c(c1)C1(CCS(=O)(=O)CC1)[C@@H](C1CC1)N2S(=O)(=O)c1ccc(F)cc1 | cell-free assay |  | competition with immobilised ligand | 1 µM | remaining binding | 86%
O=C1NC(=O)c2cc(Nc3ccc(F)cc3)c(Nc3ccc(F)cc3)cc21 | cell-free assay |  |  | 0.5 µM | remaining signal | 108%
CC(C)(O)[C@H]1CC[C@H](Nc2ccc3ncc(-c4cccc(C(F)(F)F)c4)n3n2)CC1 | enzyme activity | inhibitor |  | 1 µM | remaining activity | 97.5%
c1ccc(N2CCN(Cc3nc4ccccc4[nH]3)CC2)nc1 | binding |  | competition with immobilised ligand | 1 µM | remaining binding | 100%
Cc1cc(NC(=O)c2cccc3cc(-c4cccc5[nH]nc(N)c45)ccc23)ccc1F | enzyme activity | inhibitor |  | 0.1 µM | activity vs control | 99%
Cc1nc(C2CCN(C(=O)c3ccc(OC(F)(F)F)cc3N)CC2)c2ncc(N3CCN(C)CC3)cc2n1 | cell-free assay |  | competition with immobilised ligand | 1 µM | remaining binding | 100%
Cn1c2c(c3ccc(Cl)c(Cl)c31)C(C#N)C(C)(C)NC2=O (stereo not shown) | thermal stability |  | DSF | 10 µM | ΔTm | 0.4 °C
COc1ccc2cc(OCC3(C(=O)O)CN(C(=O)c4ccc(F)cc4)C3)ccc2c1 | cell-free assay |  | competition with immobilised ligand | 1 µM | remaining binding | 76%
Cc1ccc(NC(=O)c2ccc(C)c(C(F)(F)F)c2)cc1C#Cc1nn(C2CCC(O)CC2)c2ncnc(N)c12 (stereo not shown) | cell-free assay |  |  | 10 µM | remaining signal | 91%
CC(C)CC(=O)N1CCc2nc(-c3ccc(Br)cc3)nc(N(C)Cc3ccccc3)c2C1 | cell-free assay |  | competition with immobilised ligand | 0.1 µM | remaining binding | 87%
Cn1c2c(c3ccc(Cl)c(Cl)c31)C(C#N)C1(CCNCC1)NC2=O (racemic) | thermal stability |  | DSF | 10 µM | ΔTm | -0.3 °C
COc1ccc2c(O[C@@H]3C[C@H]4C(=O)N[C@]5(C(=O)O)CC5/C=C\CCCCC[C@H](NC(=O)OC5CCCC5)C(=O)N4C3)cc(-c3csc(NC(=O)C(C)C)n3)nc2c1C (stereo partly shown) | cell-free assay |  | competition with immobilised ligand | 1 µM | remaining binding | 83%
CCC1(CC)NC(=O)c2c(c3ccc(Cl)c(Cl)c3n2C)C1C#N (stereo not shown) | thermal stability |  | DSF | 10 µM | ΔTm | 0.2 °C
